# Test results taken from ChEMBL document CHEMBL1159312, “Novel bioactive clerodane diterpenoids from the leaves and twigs of Casearia sylvestris” (J Nat Prod, 2002).
# Experiments:
# KB = test: Cytotoxicity against human KB cells after 72 hrs by MTS method; type: functional, cell-based
# Aspergillus niger = test: Antifungal activity against Aspergillus niger; type: functional
# Procedure, shortened: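 Disk diffusion assay measuring growth inhibition of Aspergillus niger, run by an earlier published method. The zone of inhibition is reported as an area rather than a diameter.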
# LX-1 = test: Cytotoxicity against human LX1 cells after 72 hrs by MTS method; type: functional, cell-based; details: LX-1, 72 h
# Procedure, shortened: (§1)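 Cells grown in McCoy's 5A with 10% heat-inactivated fetal bovine serum and seeded 24 h before dosing. Serially diluted compound was added, then incubated 72 h at 37 °C. MTS with phenazine methosulfate was added for 3 h more, and absorbance at 492 nm gave survival relative to untreated controls. IC50 was taken from six-point curves (5-fold dilutions), each point in duplicate.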
# HCT-116 = test: Cytotoxicity against human HCT116 cells after 72 hrs by MTS method; type: functional, cell-based; details: HCT-116, 72 h; procedure, shortened: as §1
# A2780 = test: Cytotoxicity against human A2780 cells after 72 hrs by MTS method; type: functional, cell-based; details: A2780, 72 h; procedure, shortened: as §1
smiles,measurement,setting,value
C=C/C(C)=C/C[C@]1(C)[C@H](C)C[C@H](O)[C@]23C(=C[C@@H](OC(=O)CCCCC)C[C@@H]12)[C@@H](OC(C)=O)O[C@H]3OC(C)=O [CASEARVESTRIN C],EC50,KB,0.34 µg/mL
same,inhibition zone (IZ),Aspergillus niger,177 mm2
same,IC50,LX-1,290 nM
same,IC50,HCT-116,260 nM
same,IC50,A2780,420 nM
C=C/C(C)=C/C[C@]1(C)[C@H](C)C[C@H](O)[C@]23C(=C[C@@H](OC(=O)C(C)C)C[C@@H]12)[C@@H](OC(C)=O)O[C@H]3OC(C)=O [CASEARVESTRIN A],EC50,KB,1.4 µg/mL
same,inhibition zone (IZ),Aspergillus niger,348 mm2
same,IC50,LX-1,540 nM
same,IC50,HCT-116,710 nM
same,IC50,A2780,820 nM
C[C@@H]1[C@H](O)[C@@H](C)/C=C/C=C/C=C/C=C/C=C/C=C/C=C/[C@H](O[C@@H]2O[C@H](C)[C@@H](O)[C@H](N)[C@@H]2O)C[C@@H]2O[C@](O)(C[C@@H](O)C[C@@H](O)[C@H](O)CC[C@@H](O)C[C@@H](O)CC(=O)O[C@H]1C)C[C@H](O)[C@H]2C(=O)O [AMPHOTERICIN B],inhibition zone (IZ),Aspergillus niger,254 mm2
C=C/C(C)=C/C[C@]1(C)[C@H](C)C[C@H](O)[C@]23C(=C[C@@H](OC(=O)C(C)CC)C[C@@H]12)[C@@H](OC(C)=O)O[C@H]3OC(C)=O (some centres undefined) [CASEARVESTRIN B],EC50,KB,1.4 µg/mL
same,inhibition zone (IZ),Aspergillus niger,296 mm2
same,IC50,LX-1,200 nM
same,IC50,HCT-116,250 nM
same,IC50,A2780,320 nM
CC[C@@]1(O)C(=O)OCc2c1cc1n(c2=O)Cc2cc3ccccc3nc2-1 [CAMPTOTHECIN],IC50,LX-1,120 nM
same,IC50,HCT-116,9 nM
same,IC50,A2780,4 nM
